In ChEMBL document CHEMBL1122650, “Synthesis and central nervous system properties of 2-[(alkoxycarbonyl)amino]-4(5)-phenyl-2-imidazolines” (J Med Chem, 1984):
Activity calls are given as the source filed them. The rule behind the calls is not given here.

Legend:
[1] = HPLC capacity factor (k'); format: ADME
Mus musculus [2] = test: Compound was evaluated in vivo for reserpine hypothermia after oral administration in mouse. Minimum active dose was reported,; format: functional
In short: (§1)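 Male HLa (ICR) BR mice, 18-24 g, in groups of eight; reserpine 5 mg/kg ip given 2 h before oral test compound as aqueous solution. Rectal temperature taken hourly; 1-4-h hypothermia assessed by analysis of variance.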

Mus musculus [3] = species on record: Mus musculus; test: Compound was evaluated for maximal electroshock antagonism (MES) against mice; format: functional
In short: (§2)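 Male HLa (ICR) BR mice, groups of eight to ten, dosed ip (aqueous solution) 15 min before transcorneal electroshock (50 mA, 0.2 s). End point: abolition of tonic hind-limb extension; quantal ED50 by Litchfield-Wilcoxon.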

[4] = Lethal dose in mouse, in groups of ten; format: toxicity, organism-based; conditions: in vivo
Mus musculus [5] = species on record: Mus musculus; test: Mouse behavior activity was determined; Depressant; format: functional, organism-based
In short: (§3)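 Male Simonsen (ICR) fBR mice, 18-24 g, groups of three, given 3, 10, 30, 100, 300 or 1000 mg/kg ip as aqueous solution and observed for behavioral profile; deaths followed up to 7 days.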

Mus musculus [6] = species on record: Mus musculus; test: Righting ability was determined in mice before rapid rolling (unaroused); format: functional
In short: (§4)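 Male Simonsen (ICR) fBR mice, 18-24 g, groups of ten, dosed with aqueous compound. Righting ability checked before (unaroused) and after (aroused) rapid rolling in the hand; ED50 by Litchfield-Wilcoxon method.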

Mus musculus [7] = species on record: Mus musculus; test: Mouse behavior activity was determined; Stimulant-Depressant Weak; format: functional, organism-based; in short: as §3
Mus musculus [8] = species on record: Mus musculus; test: Compound was evaluated for maximal electroshock antagonism (MES) against mice; Inactive; format: functional, organism-based; in short: as §2
Mus musculus [9] = species on record: Mus musculus; test: Evaluated for antagonism of reserpine induced hypothermia;I= Inactive; format: functional, organism-based; in short: as §1
Mus musculus [10] = species on record: Mus musculus; test: Mouse behavior activity was determined; Dwk=Depressant (Weak); format: functional, organism-based; in short: as §3
Mus musculus [11] = test: Compound was evaluated in vivo for reserpine hypothermia after oral administration in mouse. Minimum active dose was reported, with the percent reversal at 10 mg/kg; I=inactive; format: functional, organism-based; parameters: dose 10 mg/kg; in short: as §1
Mus musculus [12] = species on record: Mus musculus; test: Compound was evaluated for antagonism of reserpine induced hypothermia; I=inactive; format: functional, organism-based; in short: as §1
Mus musculus [13] = species on record: Mus musculus; test: Compound was evaluated for maximal electroshock antagonism (MES) against mice; I=inactive; format: functional, organism-based; in short: as §2
Mus musculus [14] = species on record: Mus musculus; test: Evaluated for antagonism of reserpine induced hypothermia; format: functional; in short: as §1
Rattus norvegicus [15] = species on record: Rattus norvegicus; test: Inhibition of the NE [3H]Norepinephrine uptake by rat brain slices In vitro; format: functional
Rattus norvegicus [16] = species on record: Rattus norvegicus; test: Inhibition of the 5-HT [14C]5-HT) uptake by rat brain slices In vitro; format: functional
In short: (§5)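 Rat cerebral cortex slices, 5 mg tissue per mL Krebs-Henseleit buffer, incubated at 37 °C with [3H]NE or [14C]5-HT; blanks at 4 °C, undosed controls. Stopped after 20 min by filtration; slice radioactivity counted; IC50 from linear regression of uptake inhibition.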

Mus musculus [17] = species on record: Mus musculus; test: (§6) Inhibition of radioactive NE [3H]norepinephrine uptake into mouse heart; format: functional
In short: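 Mice dosed ip (aqueous solution) before iv [3H]NE; hearts removed 3 h after label, washed, weighed, dissolved in Protosol and counted as dpm per mg tissue. Dose-response from linear regression.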

Mus musculus [18] = test: Reserpine hypothermia antagonism in mouse administered perorally with 5 mg/kg of reserpine 2 hour prior to test compound administration; format: functional; conditions: route oral
Mus musculus [19] = species on record: Mus musculus; test: Mouse behavior activity was determined;S= Stimulant Weak.; format: functional, organism-based
[20] = molecular target: Norepinephrine transporter (Rattus norvegicus, UniProt Q9WTR4); test: (§7) Inhibition of the NE [3H]norepinephrine uptake by rat brain slices In vitro; format: tissue-based
In short: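 Rat cerebral cortex slices at 5 mg tissue/mL Krebs-Henseleit buffer, incubated at 37 °C; blanks incubated at 4 °C, controls without drug. After 20 min, incubation stopped by filtration and tissue radioactivity measured. IC50 taken from linear regression of uptake inhibition.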

Mus musculus [21] = species on record: Mus musculus; test: Compound was evaluated for maximal electroshock antagonism (MES) against mice (values in parentheses indicates 95% confidence limits); format: functional
In short: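 Male HLa (ICR) BR mice, groups of eight to ten, given compound ip as aqueous solution 15 min before transcorneal electroshock (50 mA, 0.2 s). End point was abolition of tonic hind-limb extension; quantal ED50 derived by Litchfield-Wilcoxon.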

Mus musculus [22] = species on record: Mus musculus; test: as §6; format: functional; remark: listed apart in the source
In short: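 Mice received compound ip before iv [3H]NE. At 3 h after [3H]NE, hearts were removed, washed, weighed, dissolved in Protosol and counted as dpm per mg tissue. Dose-response curves derived by linear regression.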

[23] = Compound was evaluated for lethal dose in mouse in groups of ten (values in parentheses indicates 95% confidence limits); format: toxicity, organism-based; conditions: in vivo
Mus musculus [24] = species on record: Mus musculus; test: Mouse behavior activity was determined; ST = Stimulant(Weak); format: functional, organism-based
In short: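 Male Simonsen (ICR) fBR mice (18-24 g) given 3, 10, 30, 100, 300 or 1000 mg/kg ip as aqueous solution and observed for behaviour in groups of three.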

Mus musculus [25] = test: Compound was evaluated in vivo for reserpine hypothermia after oral administration in mouse. Minimum active dose was reported, with the percent reversal at 10 mg/kg in parenthesis.; format: functional
In short: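 Male HLa (ICR) BR mice (18-24 g), groups of eight, dosed ip with 5 mg/kg reserpine 2 h before oral test compound given as aqueous solution. Rectal temperature measured hourly; 1-4-h thermia assessed by analysis of variance.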

Mus musculus [26] = species on record: Mus musculus; test: Mouse behavior activity was determined; D=Depressant; format: functional, organism-based; in short: as §3
Rattus norvegicus [27] = species on record: Rattus norvegicus; test: Inhibition of the 5-HT [14C]5-HT uptake by rat brain slices In vitro; format: functional; in short: as §5
Rattus norvegicus [28] = species on record: Rattus norvegicus; test: as §7; format: functional
Mus musculus [29] = species on record: Mus musculus; test: Compound was evaluated for antagonism of reserpine induced hypothermia; I = inactive; format: functional, organism-based; in short: as §1
Mus musculus [30] = species on record: Mus musculus; test: Mouse behavior activity was determined; ST= Stimulant, D = Depressant; format: functional, organism-based; in short: as §3
Mus musculus [31] = test: Mouse behavior activity was determined; I=inactive at a dose of 50 mg/Kg; format: functional, organism-based
Mus musculus [32] = species on record: Mus musculus; test: Mouse behavior activity was determined; D=-Depressant.; format: functional, organism-based; in short: as §3
Mus musculus [33] = species on record: Mus musculus; test: Righting ability was determined in mice after rapid rolling (aroused); format: functional; in short: as §4
Mus musculus [34] = species on record: Mus musculus; test: Righting ability was determined in mice before rapid rolling (unaroused);; format: functional; in short: as §4
Mus musculus [35] = test: Compound was evaluated in vivo for reserpine hypothermia after oral administration in mouse Minimum active dose was reported; Inactive; format: functional, organism-based; in short: as §1
Mus musculus [36] = species on record: Mus musculus; test: Compound was evaluated for antagonism of reserpine induced hypothermia; Inactive.; format: functional, organism-based; in short: as §1
Mus musculus [37] = species on record: Mus musculus; test: Mouse behavior activity was determined; Dwk= Depressant Weak.; format: functional, organism-based; in short: as §3
Mus musculus [38] = species on record: Mus musculus; test: Righting ability was determined in mice […] rapid rolling (aroused); format: functional; in short: as §4
Mus musculus [39] = species on record: Mus musculus; test: Mouse behavior activity was determined; Depressant-Stimulant; format: functional, organism-based; in short: as §3
Mus musculus [40] = species on record: Mus musculus; test: Mouse behavior activity was determined; Depressant.; format: functional, organism-based; in short: as §3

Sequence of Norepinephrine transporter (Q9WTR4 whole entry): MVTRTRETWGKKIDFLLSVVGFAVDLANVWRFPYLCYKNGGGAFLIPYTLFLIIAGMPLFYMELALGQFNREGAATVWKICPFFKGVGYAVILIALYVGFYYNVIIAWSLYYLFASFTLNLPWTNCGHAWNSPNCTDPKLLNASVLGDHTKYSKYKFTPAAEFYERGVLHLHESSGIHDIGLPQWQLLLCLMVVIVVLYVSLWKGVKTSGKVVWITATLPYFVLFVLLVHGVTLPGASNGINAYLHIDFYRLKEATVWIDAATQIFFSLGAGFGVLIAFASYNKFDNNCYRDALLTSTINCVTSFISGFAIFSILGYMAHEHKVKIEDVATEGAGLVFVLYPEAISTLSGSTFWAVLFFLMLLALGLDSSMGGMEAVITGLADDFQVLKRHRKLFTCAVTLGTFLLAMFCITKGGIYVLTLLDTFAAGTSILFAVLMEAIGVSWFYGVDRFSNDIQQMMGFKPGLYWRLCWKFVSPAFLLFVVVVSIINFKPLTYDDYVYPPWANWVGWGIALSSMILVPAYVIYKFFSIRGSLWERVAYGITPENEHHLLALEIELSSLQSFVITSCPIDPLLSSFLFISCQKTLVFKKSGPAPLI

SMILES: COC(=O)NC1=NC(c2cccc(Cl)c2Cl)CN1C (configuration not stated)
- Log k' [1]: 0.91
- ED50 (Mus musculus [2]): 23 mg/kg
- ED50 (Mus musculus [3]): 30 mg/kg

SMILES: COC(=O)NC1=NC2(CCc3ccccc32)CN1 (configuration not stated)
- LD50 [4]: 700 mg/kg
- Log k' [1]: 0.3
- Mouse behavior activity (Mus musculus [5]): Depressant
- ED50 (Mus musculus [3]): 75 mg/kg
- Loss of righting reflex (Mus musculus [6]): 200 mg/kg

SMILES: CCOC(=O)NC1=NC(c2ccc(O)cc2)CN1C(C)C (configuration not stated)
- LD50 [4]: 200 mg/kg
- Log k' [1]: 0.7
- Mouse behavior activity (Mus musculus [7]): Stimulant-Depressant Weak
- ED50 (Mus musculus [8]): inactive
- HYPO (Mus musculus [9]): inactive

SMILES: COC(=O)NC1=NC(c2ccc(OC(C)=O)cc2)CN1C (configuration not stated)
- Mouse behavior activity (Mus musculus [10]): Depressant - weak
- LD50 [4]: 700 mg/kg
- Log k' [1]: 0.2
- ED50 (Mus musculus [11]): inactive
- HYPO (Mus musculus [12]): inactive
- ED50 (Mus musculus [13]): inactive

SMILES: NC1=NC(c2c(Cl)cccc2Cl)CN1 (configuration not stated)
- HYPO (Mus musculus [14]): <0.5 mg/kg
- LD50 [4]: 70 mg/kg
- ED50 (Mus musculus [8]): inactive
- IC50 (Rattus norvegicus [15]): 100 nM
- IC50 (Rattus norvegicus [16]): 7800 nM
- ED50 (Mus musculus [17]): 6.5 mg/kg
- Reserpine hypothermia (Mus musculus [18]): 0.15 mg/kg

SMILES: COC(=O)NC1=NC(c2ccc(Cl)cc2)CN1 (configuration not stated)
- LD50 [4]: 500 mg/kg
- Log k' [1]: 0.31
- ED50 (Mus musculus [3]): ~200 mg/kg
- Mouse behavior activity (Mus musculus [19]): Stimulant weak

SMILES: CN(C)CCC=C1c2ccccc2CCc2ccccc21 [AMITRIPTYLINE]
- IC50 [20]: 2500 nM
- ED50 (Mus musculus [21]): 14 mg/kg
- ED50 (Mus musculus [22]): 4.4 mg/kg
- LD50 [23]: 70 mg/kg
- HYPO (Mus musculus [14]): <0.5 mg/kg
- Mouse behavior activity (Mus musculus [24]): Partial stimulant
- ED50 (Mus musculus [25]): 8 mg/kg
- Reserpine hypothermia (Mus musculus [18]): 0.15 mg/kg

SMILES: COC(=O)NC1=NC(c2ccccc2SC)CN1C (configuration not stated)
- LD50 [4]: 200 mg/kg
- Log k' [1]: 0.63
- ED50 (Mus musculus [8]): inactive
- HYPO (Mus musculus [9]): inactive
- Loss of righting reflex (Mus musculus [6]): 70 mg/kg
- Mouse behavior activity (Mus musculus [26]): Depressant

SMILES: CN1CC(c2ccccc2Cl)N=C1N (configuration not stated)
- HYPO (Mus musculus [14]): <0.5 mg/kg
- ED50 (Mus musculus [17]): 18.3 mg/kg
- IC50 (Rattus norvegicus [27]): 30000 nM
- Reserpine hypothermia (Mus musculus [18]): 0.15 mg/kg
- IC50 (Rattus norvegicus [28]): 500 nM

SMILES: O=C1NC(=O)C(c2ccccc2)(c2ccccc2)N1 [PHENYTOIN]
- ED50 (Mus musculus [21]): 6 mg/kg
- LD50 [23]: 700 mg/kg
- HYPO (Mus musculus [29]): inactive
- Mouse behavior activity (Mus musculus [30]): Stimulant

SMILES: COC(=O)NC1=NC(c2ccc(O)c(O)c2)CN1 (configuration not stated)
- LD50 [23]: > 1000 mg/kg
- HYPO (Mus musculus [14]): >20 mg/kg
- Log k' [1]: -1.51
- Mouse behavior activity (Mus musculus [31]): inactive

SMILES: COC(=O)NC1=NC(c2ccccc2C)CN1 (configuration not stated)
- HYPO (Mus musculus [14]): >20 mg/kg
- LD50 [4]: 300 mg/kg
- Log k' [1]: 0.16
- ED50 (Mus musculus [3]): 55 mg/kg
- Mouse behavior activity (Mus musculus [32]): Depressant
- Loss of righting reflex (Mus musculus [33]): 172 mg/kg
- Loss of righting reflex (Mus musculus [34]): 144 mg/kg

SMILES: CCCCCCOC(=O)NC1=NC(c2ccc(Cl)cc2)CN1 (configuration not stated)
- ED50 (Mus musculus [35]): inactive
- LD50 [4]: 200 mg/kg
- Log k' [1]: 2.18
- ED50 (Mus musculus [8]): inactive
- HYPO (Mus musculus [36]): inactive
- Mouse behavior activity (Mus musculus [37]): Depressant - weak

SMILES: CC(C)OC(=O)NC1=NC(c2ccccc2Cl)CN1C (configuration not stated)
- Loss of righting reflex (Mus musculus [38]): 67 mg/kg
- LD50 [4]: 700 mg/kg
- Log k' [1]: 1.08
- ED50 (Mus musculus [3]): 35 mg/kg
- Loss of righting reflex (Mus musculus [6]): 46 mg/kg
- Mouse behavior activity (Mus musculus [39]): Depressant-Stimulant

SMILES: COC(=O)NC1=NC(c2ccccc2Cl)CN1C (configuration not stated)
- Loss of righting reflex (Mus musculus [38]): 92 mg/kg
- LD50 [4]: 238 mg/kg
- Log k' [1]: 0.51
- Mouse behavior activity (Mus musculus [40]): Depressant
- ED50 (Mus musculus [3]): 28 mg/kg
- Loss of righting reflex (Mus musculus [6]): 49 mg/kg
